ChEMBL document CHEMBL2086239, “Synthesis and biological evaluation of combretastatin-amidobenzothiazole conjugates as potential anticancer agents” (Eur J Med Chem, 2012)
One block for each compound: values may come before it. Activity calls are given as the source filed them. The rule behind the calls is not given here.

What was measured:
Type in all cases: functional
NCI-H23 = assay: Growth inhibition of human NCI-H23 cells after 48 hrs by SRB assay; conditions: NCI-H23, 48 h
Procedure, shortened: (§1)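 NCI 60-cell-line screen: after preliminary screening, tested at five dose concentrations on 59 human tumour lines covering leukemia, lung, colon, CNS, melanoma, ovarian, renal, prostate and breast.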

HOP-62 = assay: Growth inhibition of human HOP62 cells after 48 hrs by SRB assay; conditions: HOP-62, 48 h; procedure, shortened: as §1
A498 = assay: Growth inhibition of human A498 cells after 48 hrs by SRB assay; conditions: A498, 48 h; procedure, shortened: as §1
HOP-92 = assay: Growth inhibition of human HOP92 cells after 48 hrs by SRB assay; conditions: HOP-92, 48 h; procedure, shortened: as §1
NCI-H322M = assay: Growth inhibition of human NCI-H322M cells after 48 hrs by SRB assay; procedure, shortened: as §1
OVCAR-4 = assay: Growth inhibition of human OVCAR4 cells after 48 hrs by SRB assay; conditions: OVCAR-4, 48 h; procedure, shortened: as §1
NCI/ADR-RES = assay: Growth inhibition of human NCI/ADR-RES cells after 48 hrs by SRB assay; procedure, shortened: as §1
HT-29 = assay: Growth inhibition of human HT-29 cells after 48 hrs by SRB assay; conditions: HT-29, 48 h; procedure, shortened: as §1
PC-3 [1] = assay: Growth inhibition of human PC3 cells after 48 hrs by SRB assay; conditions: PC-3, 48 h; procedure, shortened: as §1
Hs-578T = assay: Growth inhibition of human Hs578T cells after 48 hrs by SRB assay; procedure, shortened: as §1
OVCAR-5 = assay: Growth inhibition of human OVCAR5 cells after 48 hrs by SRB assay; conditions: OVCAR-5, 48 h; procedure, shortened: as §1
A549 [2] = assay: Cytotoxicity against human A549 cells assessed as inhibition of cell growth at 10 uM after 48 hrs by SRB assay relative to control
Procedure, shortened: (§2)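 SRB protein assay in DMEM with 10% FBS at 37 °C, 5% CO2, 100% relative humidity. Cells seeded in 96-well plates, incubated 24 h, then exposed to drug at 10 µM for 48 h and processed per standard protocol. Absorbance read at 560 nm; growth percentage calculated for test wells relative to control wells.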

SNB-75 = assay: Growth inhibition of human SNB75 cells after 48 hrs by SRB assay; conditions: SNB-75, 48 h
Procedure, shortened: (§3)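 NCI 60-cell-line panel, five-dose testing after preliminary screen; sulforhodamine B protein assay in DMEM with 10% FBS, 37 °C, 5% CO2, 100% humidity. Cells seeded and incubated 24 h before compound addition, then exposed 48 h. Absorbance read at 560 nm; growth percentage relative to control wells; GI50 taken as concentration giving 50% growth inhibition.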

PC-3 [3] = assay: Cytotoxicity against human PC3 cells after 48 hrs assessed as inhibition of cell growth at 10 uM after 48 hrs by SRB assay relative to control; conditions: PC-3, 48 h, read-out: GI; procedure, shortened: as §2
SW-620 = assay: Growth inhibition of human SW620 cells after 48 hrs by SRB assay; conditions: SW-620, 48 h; procedure, shortened: as §3
BT-549 = assay: Growth inhibition of human BT549 cells after 48 hrs by SRB assay; conditions: BT-549, 48 h; procedure, shortened: as §1
EKVX = assay: Growth inhibition of human EKVX cells after 48 hrs by SRB assay; procedure, shortened: as §1
NCI-H226 = assay: Growth inhibition of human NCI-H226 cells after 48 hrs by SRB assay; conditions: NCI-H226, 48 h; procedure, shortened: as §1
HCT-116 = assay: Growth inhibition of human HCT116 cells after 48 hrs by SRB assay; conditions: HCT-116, 48 h; procedure, shortened: as §1
A549 [4] = assay: Growth inhibition of human A549 cells after 48 hrs by SRB assay; conditions: A549, 48 h; procedure, shortened: as §1
SF-295 = assay: Growth inhibition of human SF295 cells after 48 hrs by SRB assay; conditions: SF-295, 48 h; procedure, shortened: as §3
SK-MEL-2 = assay: Growth inhibition of human SK-MEL-2 cells after 48 hrs by SRB assay; conditions: SK-MEL-2, 48 h; procedure, shortened: as §3
MCF7 [5] = assay: Cell cycle arrest in human MCF7 cells assessed as accumulation at S phase at 4 uM after 24 hrs by FACS analysis (reference value: 6.79%)
MCF7 [6] = assay: Cell cycle arrest in human MCF7 cells assessed as accumulation at G1 phase at 4 uM after 24 hrs by FACS analysis (reference value: 58.33%)
HCC 2998 = assay: Growth inhibition of human HCC2998 cells after 48 hrs by SRB assay; conditions: HCC 2998, 48 h; procedure, shortened: as §1
SK-OV-3 = assay: Growth inhibition of human SKOV3 cells after 48 hrs by SRB assay; conditions: SK-OV-3, 48 h; procedure, shortened: as §3
CCRF-CEM = assay: Growth inhibition of human CCRF-CEM cells after 48 hrs by SRB assay; procedure, shortened: as §1
MOLT-4 = assay: Growth inhibition of human MOLT4 cells after 48 hrs by SRB assay; conditions: MOLT-4, 48 h; procedure, shortened: as §1
786-0 = assay: Growth inhibition of human 786-0 cells after 48 hrs by SRB assay; conditions: 786-0, 48 h; procedure, shortened: as §1
MDA-MB-231 = assay: Growth inhibition of human MDA-MB-231 cells after 48 hrs by SRB assay; conditions: MDA-MB-231, 48 h; procedure, shortened: as §1
OVCAR-8 = assay: Growth inhibition of human OVCAR8 cells after 48 hrs by SRB assay; conditions: OVCAR-8, 48 h; procedure, shortened: as §1
MCF7 [7] = assay: Growth inhibition of human MCF7 cells after 48 hrs by SRB assay; conditions: MCF7, 48 h; procedure, shortened: as §1
SN12C = assay: Growth inhibition of human SN12C cells after 48 hrs by SRB assay; procedure, shortened: as §3
IMR-32 = assay: Cytotoxicity against human IMR32 cells after 48 hrs assessed as inhibition of cell growth at 10 uM after 48 hrs by SRB assay relative to control; conditions: IMR-32, 48 h, read-out: GI; procedure, shortened: as §2
MCF7 [8] = assay: Cytotoxicity against human MCF7 cells after 48 hrs assessed as inhibition of cell growth at 10 uM after 48 hrs by SRB assay relative to control; conditions: MCF7, 48 h, read-out: GI; procedure, shortened: as §2
DU-145 = assay: Growth inhibition of human DU145 cells after 48 hrs by SRB assay; conditions: DU-145, 48 h; procedure, shortened: as §1
M14 = assay: Growth inhibition of human M14 cells after 48 hrs by SRB assay; conditions: M14, 48 h; procedure, shortened: as §1
TK-10 = assay: Growth inhibition of human TK10 cells after 48 hrs by SRB assay; conditions: TK-10, 48 h; procedure, shortened: as §3
Malme-3M = assay: Growth inhibition of human MALME-3M cells after 48 hrs by SRB assay; procedure, shortened: as §1
T47D = assay: Growth inhibition of human T47D cells after 48 hrs by SRB assay; procedure, shortened: as §3
SR = assay: Growth inhibition of human SR cells after 48 hrs by SRB assay; procedure, shortened: as §3
SK-MEL-28 = assay: Growth inhibition of human SK-MEL-28 cells after 48 hrs by SRB assay; conditions: SK-MEL-28, 48 h; procedure, shortened: as §3
MDA-MB-468 = assay: Growth inhibition of human MDA-MB-468 cells after 48 hrs by SRB assay; conditions: MDA-MB-468, 48 h; procedure, shortened: as §1
KM12 = assay: Growth inhibition of human KM12 cells after 48 hrs by SRB assay; conditions: KM12, 48 h; procedure, shortened: as §1

Compound: COc1ccc(/C=C\c2cc(OC)c(OC)c(OC)c2)cc1OCC(=O)Nc1nc2ccc(C(F)(F)F)cc2s1
GI50 (NCI-H23): 3.9 µM | GI50 (HOP-62): 5.22 µM | GI50 (A498): 2.81 µM | GI50 (HOP-92): 2.88 µM | GI50 (NCI-H322M): 5.38 µM | GI50 (OVCAR-4): 4.66 µM | GI50 (NCI/ADR-RES): 2.12 µM | GI50 (HT-29): 14.9 µM | GI50 (PC-3 [1]): 4.32 µM | GI50 (Hs-578T): 4.18 µM | GI50 (OVCAR-5): 5.98 µM | inhibition of growth at 10 µM (A549 [2]; A549, 48 h, read-out: GI): 30% | GI50 (SNB-75): 1.58 µM | inhibition of growth at 10 µM (PC-3 [3]): 42% | GI50 (SW-620): 4.65 µM | GI50 (BT-549): 5.23 µM | GI50 (EKVX): 6.25 µM | GI50 (NCI-H226): 3.17 µM | GI50 (HCT-116): 3.29 µM | GI50 (A549 [4]): 4.46 µM | GI50 (SF-295): 3.36 µM | GI50 (SK-MEL-2): 3.98 µM | Activity (MCF7 [5]): 7.15% | Activity (MCF7 [6]): 55.82% | GI50 (HCC 2998): 4.23 µM | GI50 (SK-OV-3): 3.29 µM | GI50 (CCRF-CEM): 4.27 µM | GI50 (MOLT-4): 3.75 µM | GI50 (786-0): 6.96 µM | GI50 (MDA-MB-231): 3.38 µM | GI50 (OVCAR-8): 3.86 µM | GI50 (MCF7 [7]): 3.16 µM | GI50 (SN12C): 4.43 µM | inhibition of growth at 10 µM (IMR-32): 23% | inhibition of growth at 10 µM (MCF7 [8]): 62% | GI50 (DU-145): 2.51 µM | GI50 (M14): 3.58 µM | GI50 (TK-10): 7.03 µM | GI50 (Malme-3M): inactive | GI50 (T47D): 4.79 µM | GI50 (SR): 3.35 µM | GI50 (SK-MEL-28): 3 µM | GI50 (MDA-MB-468): 2.16 µM | GI50 (KM12): 3.14 µM

GI50 (NCI-H23): 2.53 µM | GI50 (NCI-H322M): 6.74 µM | GI50 (OVCAR-4): 2.64 µM | GI50 (HT-29): 3.31 µM | GI50 (PC-3 [1]): 2.8 µM | GI50 (OVCAR-5): 6.69 µM | GI50 (SW-620): 4.7 µM | GI50 (BT-549): 3.05 µM | GI50 (NCI-H226): 2.75 µM | GI50 (HCT-116): 3.57 µM | GI50 (A549 [4]): 2.1 µM | GI50 (SK-MEL-2): 3.15 µM | GI50 (HCC 2998): 6.9 µM | GI50 (SK-OV-3): 5.27 µM | GI50 (CCRF-CEM): 3.41 µM | GI50 (MOLT-4): 2.11 µM | GI50 (786-0): 7.55 µM | GI50 (MDA-MB-231): 5.45 µM | GI50 (OVCAR-8): 2.12 µM | GI50 (MCF7 [7]): 0.74 µM | GI50 (DU-145): 3.81 µM | GI50 (T47D): 9.41 µM | GI50 (SK-MEL-28): 3.22 µM | GI50 (MDA-MB-468): 2.39 µM
Compound: COc1ccc(/C=C\c2cc(OC)c(OC)c(OC)c2)cc1OCC(=O)Nc1ccc2nc(C)sc2c1
GI50 (HOP-62): 3.09 µM | GI50 (A498): 4.18 µM | GI50 (HOP-92): 2.38 µM | GI50 (NCI/ADR-RES): 2.36 µM | GI50 (Hs-578T): 4.32 µM | growth inhibition (GI) (A549 [2]): inactive | GI50 (SNB-75): 1.55 µM | inhibition of growth at 10 µM (PC-3 [3]): 61% | GI50 (EKVX): 4.05 µM | GI50 (SF-295): 2.45 µM | Activity (MCF7 [5]): 7.71% | Activity (MCF7 [6]): 55.2% | GI50 (SN12C): 3.53 µM | inhibition of growth at 10 µM (IMR-32): 62% | inhibition of growth at 10 µM (MCF7 [8]): 52% | GI50 (M14): 3.38 µM | GI50 (TK-10): 4.21 µM | GI50 (Malme-3M): 2.84 µM | GI50 (SR): 2.93 µM | GI50 (KM12): 3.79 µM
